# Experimental data: ChEMBL document CHEMBL1154286, “The discovery and optimisation of pyrido[2,3-d]pyrimidine-2,4-diamines as potent and selective inhibitors of mTOR kinase” (Bioorg Med Chem Lett, 2009)
# System: not listed separately
# Test: Inhibition of mTOR in human HeLa cells using 4E-BP1 substrate by ELISA
# Assay type: cell-based
# How it was run: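 Full-length mTOR immunoprecipitated from HeLa cytoplasmic extract; recombinant 4E-BP1 protein as substrate; ATP at 50 µM; phosphorylated product detected by ELISA. Values are the mean of at least 3 determinations, with variability around the mean <50%.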
row,SMILES,IC50 [µM]
1,C[C@@H]1CN(c2nc(N3CCOCC3)c3ccc(-c4ccc(O)c(CO)c4)nc3n2)C[C@H](C)O1,0.037
2,COc1ccc(-c2ccc3c(N4CCOCC4)nc(N4C[C@@H](C)O[C@@H](C)C4)nc3n2)cc1,0.045
3,COc1cccc(-c2ccc3c(N4CCOCC4)nc(N4C[C@@H](C)O[C@@H](C)C4)nc3n2)c1,0.49
4,C[C@H]1CCCCN1c1nc(N2CCCOCC2)c2cccnc2n1,4.8
5,C[C@@H]1CN(c2nc(N3CCOCC3)c3ccc(-c4ccoc4)nc3n2)C[C@H](C)O1,0.12
6,C[C@H]1CCCCN1c1nc(N2CCOCC2)c2cccnc2n1,0.69
7,C[C@H]1COCCN1c1nc(N2CCOCC2)c2cccnc2n1,1.8
8,C[C@@H]1CN(c2nc(N3CCOCC3)c3ccc(-c4ccncc4)nc3n2)C[C@H](C)O1,0.22
9,C[C@@H]1CN(c2nc(N3CCOCC3)c3ccc(-c4ccc(O)cc4)nc3n2)C[C@H](C)O1,0.039
10,C[C@@H]1CN(c2nc(N3CCOCC3)c3ccc(-c4ccsc4)nc3n2)C[C@H](C)O1,0.033
11,CC1CCCN(c2nc(N3CCOCC3)c3cccnc3n2)C1 (stereo not drawn),3

# Further lines, results first:
row,IC50 [µM],SMILES
1,1,CC1CCCCN1c1nc(N2CCOCC2)c2cccnc2n1 (racemic)
2,1.3,C[C@@H]1CN(c2nc(N3CCOCC3)c3cccnc3n2)C[C@H](C)O1
3,0.087,C[C@@H]1CN(c2nc(N3CCOCC3)c3ccc(Nc4ccncc4)nc3n2)C[C@H](C)O1
4,1.2,C[C@@H]1CCCCN1c1nc(N2CCOCC2)c2cccnc2n1
5,0.062,C[C@@H]1CN(c2nc(N3CCOCC3)c3ccc(-c4ccccc4)nc3n2)C[C@H](C)O1
6,0.12,C[C@@H]1CN(c2nc(N3CCOCC3)c3ccc(Nc4ccccc4)nc3n2)C[C@H](C)O1
7,0.093,C[C@@H]1CN(c2nc(N3CCOCC3)c3ccc(-c4cccc(CO)c4)nc3n2)C[C@H](C)O1
8,0.016,COc1ccc(-c2ccc3c(N4CCOCC4)nc(N4C[C@@H](C)O[C@@H](C)C4)nc3n2)cc1CO [Ku-0063794]
9,0.053,C[C@@H]1CN(c2nc(N3CCOCC3)c3ccc(-c4cccc(O)c4)nc3n2)C[C@H](C)O1

# Target: Serine/threonine-protein kinase mTOR (Homo sapiens) (UniProt P42345)
# Test: Inhibition of mTOR in human HeLa cells using 4E-BP1 substrate at 10 uM by ELISA
# Assay type: cell-based
row,SMILES,inhibition [%]
1,CC1CCCCN1c1nc(N2CCOCC2)c2ccncc2n1 (stereo not drawn),< 30
2,c1cnc2nc(N3CCOCC3)nc(N3CCOCC3)c2c1,< 30

# The next lines start with the values.
row,inhibition [%],SMILES
1,< 30,CC1CCCCN1c1nc(N2CCOCC2)c2ccccc2n1 (stereo not drawn)
2,< 30,C[C@H]1CCCCN1c1nc(N2CCCCC2)c2cccnc2n1
3,< 30,CC1CCCCN1c1nc(N2CCOCC2)c2ncccc2n1 (stereo not drawn)

# Target: Serine/threonine-protein kinase ATR (Homo sapiens, UniProt Q13535)
# Sequence (Q13535 whole entry): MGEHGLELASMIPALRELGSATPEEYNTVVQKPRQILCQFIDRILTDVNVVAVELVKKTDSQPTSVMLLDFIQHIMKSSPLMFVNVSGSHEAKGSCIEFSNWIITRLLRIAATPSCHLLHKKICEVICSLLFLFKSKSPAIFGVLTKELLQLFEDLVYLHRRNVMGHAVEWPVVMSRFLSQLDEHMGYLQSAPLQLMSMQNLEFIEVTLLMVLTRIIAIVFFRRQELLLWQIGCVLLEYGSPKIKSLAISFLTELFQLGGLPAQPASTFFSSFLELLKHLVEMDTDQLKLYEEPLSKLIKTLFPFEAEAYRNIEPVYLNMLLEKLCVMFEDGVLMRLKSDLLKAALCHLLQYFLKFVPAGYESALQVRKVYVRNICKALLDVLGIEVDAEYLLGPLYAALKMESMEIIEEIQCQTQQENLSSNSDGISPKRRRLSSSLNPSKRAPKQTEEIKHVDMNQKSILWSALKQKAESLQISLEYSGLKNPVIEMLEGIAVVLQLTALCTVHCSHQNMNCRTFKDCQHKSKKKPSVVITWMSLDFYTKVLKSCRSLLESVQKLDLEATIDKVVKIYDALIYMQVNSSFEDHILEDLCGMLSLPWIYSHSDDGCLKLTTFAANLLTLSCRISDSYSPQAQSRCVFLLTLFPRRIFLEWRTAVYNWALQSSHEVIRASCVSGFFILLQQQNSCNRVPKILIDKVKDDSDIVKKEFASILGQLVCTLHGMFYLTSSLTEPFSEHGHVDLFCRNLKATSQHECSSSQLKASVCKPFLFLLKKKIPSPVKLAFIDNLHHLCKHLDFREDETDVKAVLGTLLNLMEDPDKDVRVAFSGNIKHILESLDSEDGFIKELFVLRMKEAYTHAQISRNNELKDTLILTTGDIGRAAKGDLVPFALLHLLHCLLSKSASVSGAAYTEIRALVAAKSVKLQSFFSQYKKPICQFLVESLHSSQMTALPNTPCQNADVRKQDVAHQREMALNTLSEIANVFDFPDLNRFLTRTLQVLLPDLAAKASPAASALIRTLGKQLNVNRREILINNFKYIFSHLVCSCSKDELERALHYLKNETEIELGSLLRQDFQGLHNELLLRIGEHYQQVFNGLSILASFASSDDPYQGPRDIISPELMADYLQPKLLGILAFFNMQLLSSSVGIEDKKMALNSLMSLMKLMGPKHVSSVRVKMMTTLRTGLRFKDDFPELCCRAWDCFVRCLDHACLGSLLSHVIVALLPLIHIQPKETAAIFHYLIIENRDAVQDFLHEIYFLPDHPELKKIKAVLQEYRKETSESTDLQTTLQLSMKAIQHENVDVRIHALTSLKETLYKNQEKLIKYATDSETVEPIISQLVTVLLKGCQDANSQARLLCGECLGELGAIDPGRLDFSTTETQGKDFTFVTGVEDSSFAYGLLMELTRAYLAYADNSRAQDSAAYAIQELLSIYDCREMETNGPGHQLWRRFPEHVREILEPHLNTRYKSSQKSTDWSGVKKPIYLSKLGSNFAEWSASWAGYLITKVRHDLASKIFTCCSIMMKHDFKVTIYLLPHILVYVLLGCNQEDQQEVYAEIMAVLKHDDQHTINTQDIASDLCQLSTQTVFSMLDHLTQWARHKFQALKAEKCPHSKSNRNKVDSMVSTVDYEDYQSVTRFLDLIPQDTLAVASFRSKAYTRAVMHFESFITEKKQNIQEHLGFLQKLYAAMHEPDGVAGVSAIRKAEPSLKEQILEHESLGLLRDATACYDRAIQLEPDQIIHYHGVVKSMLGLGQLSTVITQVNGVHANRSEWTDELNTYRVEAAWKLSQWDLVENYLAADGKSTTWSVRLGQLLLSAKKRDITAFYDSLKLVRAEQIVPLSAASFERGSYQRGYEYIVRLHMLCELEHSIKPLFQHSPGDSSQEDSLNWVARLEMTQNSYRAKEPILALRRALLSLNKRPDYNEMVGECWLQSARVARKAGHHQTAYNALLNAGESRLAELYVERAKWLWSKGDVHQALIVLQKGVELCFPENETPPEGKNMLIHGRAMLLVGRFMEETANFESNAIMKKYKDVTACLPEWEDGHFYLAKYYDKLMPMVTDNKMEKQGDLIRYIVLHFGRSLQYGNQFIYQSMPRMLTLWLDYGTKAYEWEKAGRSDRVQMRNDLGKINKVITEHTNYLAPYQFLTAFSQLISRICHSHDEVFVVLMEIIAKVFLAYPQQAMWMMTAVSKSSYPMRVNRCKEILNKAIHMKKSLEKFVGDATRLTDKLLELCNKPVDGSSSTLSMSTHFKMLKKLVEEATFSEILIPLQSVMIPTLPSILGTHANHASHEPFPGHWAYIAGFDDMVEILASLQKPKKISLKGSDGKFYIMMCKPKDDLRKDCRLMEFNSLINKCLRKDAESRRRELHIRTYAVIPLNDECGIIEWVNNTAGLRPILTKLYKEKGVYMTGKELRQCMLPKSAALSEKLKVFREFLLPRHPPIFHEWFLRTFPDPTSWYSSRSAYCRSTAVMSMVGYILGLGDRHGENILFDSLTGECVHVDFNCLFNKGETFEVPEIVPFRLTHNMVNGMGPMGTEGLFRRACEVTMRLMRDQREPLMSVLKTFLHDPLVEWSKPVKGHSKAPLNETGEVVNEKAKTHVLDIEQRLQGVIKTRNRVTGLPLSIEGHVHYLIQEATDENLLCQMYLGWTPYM
# Test: Inhibition of ATR
row,IC50 [µM],SMILES
1,> 10,COc1ccc(-c2ccc3c(N4CCOCC4)nc(N4C[C@@H](C)O[C@@H](C)C4)nc3n2)cc1CO [Ku-0063794]

# Target: DNA-dependent protein kinase catalytic subunit (Homo sapiens, UniProt P78527)
# Test: Inhibition of DNA-PK
row,IC50 [µM],SMILES
1,> 10,COc1ccc(-c2ccc3c(N4CCOCC4)nc(N4C[C@@H](C)O[C@@H](C)C4)nc3n2)cc1CO [Ku-0063794]

# System: T47D
# Test: Antiproliferative activity against human T47D cells after 120 hrs by SRB assay
# Assay type: functional
row,GI50 [µM],SMILES
1,0.35,COc1ccc(-c2ccc3c(N4CCOCC4)nc(N4C[C@@H](C)O[C@@H](C)C4)nc3n2)cc1CO [Ku-0063794]
